Measured values taken from ChEMBL document CHEMBL1146122, “Neuropeptide Y (NPY) Y4 receptor selective agonists based on NPY(32-36): development of an anorectic Y4 receptor selective agonist with picomolar affinity” (J Med Chem, 2006).
Non-standard residues stand in square brackets, D forms with d. Residues, ends and D or L forms follow the SMILES beside them. Nva = CCC[C@H](N)C(=O)O

Assays:
[1] = species: Homo sapiens; assay: Selectivity for human NPY4 over NPY2 receptor
[2] = molecular target: T1, Neuropeptide Y receptor type 1 (Homo sapiens, UniProt P25929); assay: Displacement of […] from human NPY1 receptor expressed in CHO cells; format: cell-based
T1 sequence (P25929 whole entry): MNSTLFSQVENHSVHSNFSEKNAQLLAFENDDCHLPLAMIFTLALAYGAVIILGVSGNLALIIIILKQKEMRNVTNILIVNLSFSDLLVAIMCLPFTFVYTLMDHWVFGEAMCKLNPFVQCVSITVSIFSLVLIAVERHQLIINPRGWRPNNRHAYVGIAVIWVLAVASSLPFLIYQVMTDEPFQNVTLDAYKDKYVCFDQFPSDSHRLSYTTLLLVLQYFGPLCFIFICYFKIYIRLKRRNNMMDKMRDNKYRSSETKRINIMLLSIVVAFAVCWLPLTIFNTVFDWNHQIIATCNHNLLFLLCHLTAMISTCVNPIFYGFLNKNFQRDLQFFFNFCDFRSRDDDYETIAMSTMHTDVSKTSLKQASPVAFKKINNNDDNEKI
Outline: (§1)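 Competition binding on membranes (5-10 µg protein) from CHO cells stably expressing human Y1, Y2 or rat-human hybrid Y5 receptors. Radioligand 0.2 nM 125I-PYY, incubated with a range of peptide concentrations in 50 mM HEPES pH 7.3, 0.1% BSA, 2.5 mM CaCl2 and 1 mM MgCl2 for 90 min at room temperature. Bound ligand separated on PEI-treated glass fibre filters, washed with PBS and γ-counted. 1 µM NPY defined nonspecific binding. Duplicate points, three experiments, nonlinear regression.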

[3] = Displacement of […] from rat-human hybrid NPY5 receptor expressed in CHO cells; format: cell-based; outline: as §1
[4] = Selectivity for human NPY4 over rat-human hybrid NPY5 receptor
[5] = molecular target: T2, Neuropeptide Y receptor type 4 (Homo sapiens, UniProt P50391); assay: Agonist activity at human NPY4 receptor in CHO cells by inhibition of forskolin-stimulated cAMP synthesis
T2 sequence (P50391 whole entry): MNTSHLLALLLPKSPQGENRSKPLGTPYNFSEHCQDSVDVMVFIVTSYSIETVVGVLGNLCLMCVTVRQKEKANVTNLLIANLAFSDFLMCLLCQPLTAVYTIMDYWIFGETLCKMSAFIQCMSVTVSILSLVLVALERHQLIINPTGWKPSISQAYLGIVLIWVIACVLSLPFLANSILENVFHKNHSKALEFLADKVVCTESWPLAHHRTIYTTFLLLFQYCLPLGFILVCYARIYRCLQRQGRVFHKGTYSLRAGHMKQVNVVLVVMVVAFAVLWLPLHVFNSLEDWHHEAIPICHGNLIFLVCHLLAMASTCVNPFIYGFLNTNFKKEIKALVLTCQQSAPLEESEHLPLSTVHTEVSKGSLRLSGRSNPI

[6] = species: Homo sapiens; assay: Selectivity for human NPY4 over NPY1 receptor
[7] = molecular target: T3, Neuropeptide Y receptor type 2 (Homo sapiens, UniProt P49146); assay: Agonist activity at human NPY2 receptor in CHO cells by inhibition of forskolin-stimulated cAMP synthesis; format: functional, cell-based
T3 sequence (P49146 whole entry): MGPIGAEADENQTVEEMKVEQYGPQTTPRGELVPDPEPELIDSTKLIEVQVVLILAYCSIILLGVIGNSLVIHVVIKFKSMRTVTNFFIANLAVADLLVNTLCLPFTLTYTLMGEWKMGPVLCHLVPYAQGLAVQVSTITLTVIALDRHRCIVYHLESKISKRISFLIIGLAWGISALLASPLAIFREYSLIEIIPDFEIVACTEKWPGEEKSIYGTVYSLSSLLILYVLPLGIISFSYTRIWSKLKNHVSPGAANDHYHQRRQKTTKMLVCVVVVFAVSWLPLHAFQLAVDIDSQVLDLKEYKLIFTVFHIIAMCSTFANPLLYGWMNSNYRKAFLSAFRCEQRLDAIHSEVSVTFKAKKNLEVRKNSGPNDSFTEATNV
Outline: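 Whole-cell cAMP: Y1 in HEK293 cells; Y2, Y4 and Y5 in CHO cells; 30,000 cells/well grown 48 h. Cells preincubated 20 min at 37 °C in HBSS with 10 mM HEPES pH 7.4, 0.2% BSA, 4 mM MgCl2 and 1 mM IBMX. Then 10 min at 37 °C with forskolin (2.5 µM CHO; 5.0 µM HEK293) plus graded peptide. Ethanol lysis, 125I-cAMP flashplate readout. Triplicate points, ≥3 repeats, nonlinear regression.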

[8] = molecular target: T3, Neuropeptide Y receptor type 2; assay: Displacement of […] from human NPY2 receptor expressed in CHO cells; format: cell-based; outline: as §1
[9] = molecular target: T2, Neuropeptide Y receptor type 4; assay: Displacement of [125I]hPP from human NPY4 receptor expressed in CHO cells; format: cell-based
Outline: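 Y4 binding used membranes from CHO cells stably expressing cloned human Y4, with 125I-PP as radioligand. Competing peptides were tested over a range of concentrations in 50 mM HEPES pH 7.3, 0.1% BSA, 2.5 mM CaCl2 and 1 mM MgCl2 for 90 min at room temperature. Separation was by filtration and γ-counting. Nonspecific binding was taken with 1 µM PP. Duplicate points, three experiments, nonlinear regression.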

[10] = molecular target: T1, Neuropeptide Y receptor type 1; assay: Agonist activity at human NPY1 receptor in CHO cells by inhibition of forskolin-stimulated cAMP synthesis; format: functional, cell-based

Selectivity ratio [1] | Ki [2] [nM] | Selectivity ratio [4] | EC50 [5] [nM] | Selectivity ratio [6] | EC50 [7] [nM] | Ki [8] [nM] | Ki [9] [nM] | EC50 [10] [nM] | SMILES | Ki [3] [nM]
14 | 30 | 40 | 230 | 10 | 1180 | 50 | 3.9 | – | CCC[C@H](NC(=O)[C@H](CCCN=C(N)N)NC(=O)[C@H](Cc1c[nH]c2ccccc12)NC(=O)[C@H](Cc1ccc(O)cc1)NC(=O)[C@H](CCCN=C(N)N)NC(=O)[C@H](CCC)NC(=O)[C@H](CCCN=C(N)N)NC(=O)[C@H](Cc1c[nH]c2ccccc12)NC(=O)[C@H](Cc1ccc(O)cc1)NC(=O)[C@H](CCCN=C(N)N)NC(=O)[C@H](CCC)NC(=O)[C@H](CCCN=C(N)N)NC(=O)[C@@H](N)Cc1c[nH]c2ccccc12)C(=O)N[C@@H](CCCN=C(N)N)C(=O)N[C@@H](Cc1ccc(O)cc1)C(N)=O (H-WR[Nva]RYWR[Nva]RYWR[Nva]RY-NH2) | 160
– | 80 | – | 370 | – | – | 530 | 2 | 1410 | CCC[C@H](NC(=O)[C@H](CCCN=C(N)N)NC(=O)[C@H](Cc1c[nH]c2ccccc12)NC(=O)[C@@H](N)CCCC[C@H](N)C(=O)N[C@@H](Cc1c[nH]c2ccccc12)C(=O)N[C@@H](CCCN=C(N)N)C(=O)N[C@@H](CCC)C(=O)N[C@@H](CCCN=C(N)N)C(=O)N[C@@H](Cc1ccc(O)cc1)C(N)=O)C(=O)N[C@@H](CCCN=C(N)N)C(=O)N[C@@H](Cc1ccc(O)cc1)C(N)=O (stereo in doubt; 4B) | 280
